Source: paper PMC6774857 (Cell calcium, 2019)
Read-outs that look alike come from different tables or passages of the source.

Legend:
[1] = target: sea urchin NAADP receptor; details: sea urchin egg homogenates, cited from earlier work
[2] = target: sea urchin NAADP receptor; assay: Competition-binding assay with [32P]-NAADP in sea urchin egg extracts; design: species or system Strongylocentrotus purpuratus; details: read-out: IC50 competition with [32P]-NAADP
[3] = test system: SKBR3 cells; assay: Microinjection of SKBR3 cells with GCaMP6M confocal Ca2+ imaging; type: cell-based, human; details: for EC50 of fold-change in the intensity of the Ca2+ signal: SKBR3 cells transfected with TPC2 and GCaMP6M, concentration in the micropipette
[4] = test system: sea urchin NAADP receptor; assay: Ca2+ release from sea urchin egg homogenates; type: biochemical, Strongylocentrotus purpuratus
Outline: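 Ca2+ release measured in Strongylocentrotus purpuratus egg homogenate after adding test compound.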

[5] = target: T1, 23 kDa NAADP binding protein(s) (Homo sapiens, UniProt Q9H910); details: Jurkat cell extracts, 23 kDa band
T1 sequence (Q9H910 1-190): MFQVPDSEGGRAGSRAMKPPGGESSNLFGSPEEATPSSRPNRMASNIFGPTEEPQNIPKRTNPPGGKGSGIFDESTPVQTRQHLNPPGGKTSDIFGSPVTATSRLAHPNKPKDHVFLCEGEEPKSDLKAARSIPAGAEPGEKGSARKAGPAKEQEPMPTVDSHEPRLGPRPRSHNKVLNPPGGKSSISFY

[6] = Solubility in buffered water; type: physicochemical
[7] = test system: U2OS cells; details: cited from earlier work
[8] = target: sea urchin NAADP receptor; type: biochemical, Strongylocentrotus purpuratus; details: read-out: IC50 for desensitization; data not shown
[9] = test system: ascidian oocytes; details: read-out: EC50 of Ca2+ mobilization; cited from earlier work

5-(3-(t-Boc-amino)-propyl)-NAADP [compound 3]
EC50 (agonist) ([1]; previously synthesized and tested): micromolar range

5-[3-(3-Azido-5-(azidomethyl)benzamido)propyl]-NAADP [AIOC-NAADP]
IC50 [2]: 6000 nM | EC50 of fold-change in the intensity of the Ca2+ signal [3]: 173 nM | Potency relative to 9 ([3]; microinjection into cultured human cells, 9 data ref 56): approximately 10 fold | Calcium released, % of the amount of calcium released by 10 μM NAADP ([4]; at 1 mM): 18% | Release of Ca2+ from sea urchin egg homogenates ([4]; concentrations less than 100 μM): did not elicit release

NC(=O)c1ccc[n+]([C@H]2O[C@@H](COP(=O)([O-])OP(=O)(O)OC[C@H]3O[C@@H](n4cnc5c(N)ncnc54)[C@H](OP(=O)(O)O)[C@@H]3O)[C@H](O)[C@@H]2O)c1 [NADP]
Fold higher concentrations required for similar protection compared with NAADP [5]: 40 fold

[N-]=[N+]=NCc1cc(N=[N+]=[N-])cc(C(=O)NCCCc2cncc(C(=O)O)c2)c1 [compound 4, 5-(3-(3-Azido-5-(azidomethyl)benzamido)propyl) nicotinic acid]
Solubility ([6]; buffered water at pH 4.5): low solubility | Solubility ([6]; higher pH (pH ≥ 5)): completely soluble

C#Cc1nc2c(N)ncnc2n1C1OC(COP(=O)(O)OP(=O)(O)OC[C@H]2O[C@@H]([n+]3cc(N=[N+]=[N-])cc(C(=O)[O-])c3)[C@H](O)[C@@H]2O)C(O)C1OP(=O)(O)O (some centres unmarked) [compound 9, 5-azido-8-ethynyl-NAADP]
Activity when microinjected into cultured human U2OS cells [7]: active at low concentration

nicotinic acid adenine dinucleotide phosphate [NAADP]
IC50 [8]: 0.3 nM | EC50 ([1]; read-out: EC50 of Ca2+ mobilization): 10 to 50 nM | EC50 of fold-change in the intensity of the Ca2+ signal [3]: 22 nM | EC50 [9]: 10 to 50 nM
